# In ChEMBL document CHEMBL5705890, “Antitumor activity of an allosteric inhibitor of centromere-associated protein-E” (Proc Natl Acad Sci U S A, 2010):
# What was measured:
# [1] = target: T1, Centromere-associated protein E (Homo sapiens, UniProt Q02224); assay: Binding affinity to wild-type human CENP-E assessed as inhibition constant
# Outline: (§1)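 CENP-E motor domain (residues 2–340, C-terminal 6-his, from E. coli BL21(DE3)) run in MT-stimulated ATPase with 500 μM ATP, 5 μM paclitaxel-stabilized MT, 1 nM enzyme in PEM25 buffer, pH 6.8. Apparent Ki taken from the concentration-response curves with explicit correction for enzyme concentration.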
# [2] = target: T1, Centromere-associated protein E; assay: Uncompetitive binding affinity to microtubule-stimulated ATPase activity of C-terminal 6-his-tagged CENP-E (2 to 340 residues)(unknown origin) expressed in Escherichia coli BL21(DE3) assessed as apparent inhibition constant; settings: read-out: Ki(app); outline: as §1
# A673 = assay: Anticancer activity against human A673 cells assessed as cell growth inhibition measured after 72 hrs by DAPI staining based analysis; assay type: functional
# Outline: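 Cells were seeded and, after 24 h, DNA content was read as T0. Cells were then exposed to varying drug concentrations for a further 72 h (T72). Fixed cells were DAPI-stained and DNA content measured by automated imaging. T72 values were normalized to T0. GI50 is the concentration giving 50% growth inhibition between T0 and Ymax, obtained by curve fitting.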
# CAL-54 = assay: Anticancer activity against human CAL-54 cells assessed as cell growth inhibition measured after 72 hrs by DAPI staining based analysis; assay type: functional
# Outline: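 Cells were seeded, and DNA content at 24 h after seeding (T0) was read by imaging of fixed, DAPI-stained cells. Cells were then exposed to a range of drug concentrations for a further 72 h (T72) and DNA content was read again. T72 values were normalized to T0, and GI50 was taken from curve fits as the concentration giving 50% growth inhibition relative to T0 and Ymax.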
# Caov-3 cell line = assay: Anticancer activity against human Caov-3 cells assessed as cell growth inhibition measured after 72 hrs by DAPI staining based analysis; assay type: functional
# Outline: (§2)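 Cells seeded, DAPI-stained DNA content of fixed cells read by imaging 24 h after seeding (T0), and again after a further 72 h exposure to a range of drug concentrations (T72). T72 values were normalized to T0. Curve fits gave the concentration producing 50% growth inhibition relative to T0 and Ymax (GI50).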
# Capan-2 = assay: Anticancer activity against human Capan-2 cells assessed as cell growth inhibition measured after 72 hrs by DAPI staining based analysis; assay type: functional; outline: as §2
# EKVX [3] = assay: Anticancer activity against human EKVX cells assessed as cell growth inhibition measured after 72 hrs by DAPI staining based analysis; assay type: functional; outline: as §2
# HEC-1-A = assay: Anticancer activity against human HEC-1-A cells assessed as cell growth inhibition measured after 72 hrs by DAPI staining based analysis; assay type: functional
# HT-1080 = assay: Anticancer activity against human HT-1080 cells assessed as cell growth inhibition measured after 72 hrs by DAPI staining based analysis; assay type: functional
# [4] = Anticancer activity against human KPL-1 cells assessed as cell growth inhibition measured after 72 hrs by DAPI staining based analysis; assay type: functional
# MCF7 = assay: Anticancer activity against human MCF7 cells assessed as cell growth inhibition measured after 72 hrs by DAPI staining based analysis; assay type: functional
# [5] = Anticancer activity against human MV-522 cells assessed as cell growth inhibition measured after 72 hrs by DAPI staining based analysis; assay type: functional; settings: MV522
# NCI-H1299 [6] = assay: Anticancer activity against human NCI-H1299 cells assessed as cell growth inhibition measured after 72 hrs by DAPI staining based analysis; assay type: functional
# SAOS-2 = assay: Anticancer activity against human SAOS-2 cells assessed as cell growth inhibition measured after 72 hrs by DAPI staining based analysis; assay type: functional
# [7] = Anticancer activity against human UM-SCC-12 cells assessed as cell growth inhibition measured after 72 hrs by DAPI staining based analysis; assay type: functional
# SK-LMS-1 = assay: Anticancer activity against human SK-LMS-1 cells assessed as cell growth inhibition measured after 72 hrs by DAPI staining based analysis; assay type: functional
# SNU-475 = assay: Anticancer activity against human SNU-475 cells assessed as cell growth inhibition measured after 72 hrs by DAPI staining based analysis; assay type: functional
# SW 962 = assay: Anticancer activity against human SW 962 cells assessed as cell growth inhibition measured after 72 hrs by DAPI staining based analysis; assay type: functional
# A-431 = assay: Anticancer activity against human A-431 cells assessed as cell doubling measured for 72 hrs by DAPI staining based analysis; assay type: functional
# A498 = assay: Anticancer activity against human A498 cells assessed as cell doubling measured for 72 hrs by DAPI staining based analysis; assay type: functional
# BPH-1 = assay: Anticancer activity against human BPH-1 cells assessed as cell doubling measured for 72 hrs by DAPI staining based analysis; assay type: functional
# CGTH-W-1 = assay: Anticancer activity against human CGTH-W-1 cells assessed as cell doubling measured for 72 hrs by DAPI staining based analysis; assay type: functional
# [8] = Anticancer activity against human COLO-704 cells assessed as cell doubling measured for 72 hrs by DAPI staining based analysis; assay type: functional
# EKVX [9] = assay: Anticancer activity against human EKVX cells assessed as cell doubling measured for 72 hrs by DAPI staining based analysis; assay type: functional
# J82 = assay: Anticancer activity against human J82 cells assessed as cell doubling measured for 72 hrs by DAPI staining based analysis; assay type: functional
# [10] = Anticancer activity against human MV-522 cells assessed as cell doubling measured for 72 hrs by DAPI staining based analysis; assay type: functional
# NCI-H661 = assay: Anticancer activity against human NCI-H661 cells assessed as cell doubling measured for 72 hrs by DAPI staining based analysis; assay type: functional
# RKO = assay: Anticancer activity against human RKO cells assessed as cell doubling measured for 72 hrs by DAPI staining based analysis; assay type: functional
# RPMI-2650 = assay: Anticancer activity against human RPMI-2650 cells assessed as cell doubling measured for 72 hrs by DAPI staining based analysis; assay type: functional
# SN12C = assay: Anticancer activity against human SN12C cells assessed as cell doubling measured for 72 hrs by DAPI staining based analysis; assay type: functional
# SNU-5 = assay: Anticancer activity against human SNU-5 cells assessed as cell doubling measured for 72 hrs by DAPI staining based analysis; assay type: functional
# SW1417 = assay: Anticancer activity against human SW1417 cells assessed as cell doubling measured for 72 hrs by DAPI staining based analysis; assay type: functional
# SW1783 = assay: Anticancer activity against human SW1783 cells assessed as cell doubling measured for 72 hrs by DAPI staining based analysis; assay type: functional
# T47D = assay: Anticancer activity against human T47D cells assessed as cell doubling measured for 72 hrs by DAPI staining based analysis; assay type: functional
# THP-1 = assay: Anticancer activity against human THP-1 cells assessed as cell doubling measured for 72 hrs by DAPI staining based analysis; assay type: functional
# COLO 205 = assay: Antitumor activity against human COLO 205 cells in xenograft model assessed as difference between median time to endpoint time of treated versus control group at 62.5 mg/kg; assay type: functional
# HT-29 = assay: Antitumor activity against human HT-29 cells in xenograft model assessed as tumor growth delay at 62.5 mg/kg relative to control; assay type: functional
# NCI-H1299 [11] = assay: Antitumor activity against human NCI-H1299 cells in xenograft model assessed as tumor growth delay at 62.5 mg/kg relative to control; assay type: functional
# T1 sequence (Q02224 whole entry, the tested form may be a part): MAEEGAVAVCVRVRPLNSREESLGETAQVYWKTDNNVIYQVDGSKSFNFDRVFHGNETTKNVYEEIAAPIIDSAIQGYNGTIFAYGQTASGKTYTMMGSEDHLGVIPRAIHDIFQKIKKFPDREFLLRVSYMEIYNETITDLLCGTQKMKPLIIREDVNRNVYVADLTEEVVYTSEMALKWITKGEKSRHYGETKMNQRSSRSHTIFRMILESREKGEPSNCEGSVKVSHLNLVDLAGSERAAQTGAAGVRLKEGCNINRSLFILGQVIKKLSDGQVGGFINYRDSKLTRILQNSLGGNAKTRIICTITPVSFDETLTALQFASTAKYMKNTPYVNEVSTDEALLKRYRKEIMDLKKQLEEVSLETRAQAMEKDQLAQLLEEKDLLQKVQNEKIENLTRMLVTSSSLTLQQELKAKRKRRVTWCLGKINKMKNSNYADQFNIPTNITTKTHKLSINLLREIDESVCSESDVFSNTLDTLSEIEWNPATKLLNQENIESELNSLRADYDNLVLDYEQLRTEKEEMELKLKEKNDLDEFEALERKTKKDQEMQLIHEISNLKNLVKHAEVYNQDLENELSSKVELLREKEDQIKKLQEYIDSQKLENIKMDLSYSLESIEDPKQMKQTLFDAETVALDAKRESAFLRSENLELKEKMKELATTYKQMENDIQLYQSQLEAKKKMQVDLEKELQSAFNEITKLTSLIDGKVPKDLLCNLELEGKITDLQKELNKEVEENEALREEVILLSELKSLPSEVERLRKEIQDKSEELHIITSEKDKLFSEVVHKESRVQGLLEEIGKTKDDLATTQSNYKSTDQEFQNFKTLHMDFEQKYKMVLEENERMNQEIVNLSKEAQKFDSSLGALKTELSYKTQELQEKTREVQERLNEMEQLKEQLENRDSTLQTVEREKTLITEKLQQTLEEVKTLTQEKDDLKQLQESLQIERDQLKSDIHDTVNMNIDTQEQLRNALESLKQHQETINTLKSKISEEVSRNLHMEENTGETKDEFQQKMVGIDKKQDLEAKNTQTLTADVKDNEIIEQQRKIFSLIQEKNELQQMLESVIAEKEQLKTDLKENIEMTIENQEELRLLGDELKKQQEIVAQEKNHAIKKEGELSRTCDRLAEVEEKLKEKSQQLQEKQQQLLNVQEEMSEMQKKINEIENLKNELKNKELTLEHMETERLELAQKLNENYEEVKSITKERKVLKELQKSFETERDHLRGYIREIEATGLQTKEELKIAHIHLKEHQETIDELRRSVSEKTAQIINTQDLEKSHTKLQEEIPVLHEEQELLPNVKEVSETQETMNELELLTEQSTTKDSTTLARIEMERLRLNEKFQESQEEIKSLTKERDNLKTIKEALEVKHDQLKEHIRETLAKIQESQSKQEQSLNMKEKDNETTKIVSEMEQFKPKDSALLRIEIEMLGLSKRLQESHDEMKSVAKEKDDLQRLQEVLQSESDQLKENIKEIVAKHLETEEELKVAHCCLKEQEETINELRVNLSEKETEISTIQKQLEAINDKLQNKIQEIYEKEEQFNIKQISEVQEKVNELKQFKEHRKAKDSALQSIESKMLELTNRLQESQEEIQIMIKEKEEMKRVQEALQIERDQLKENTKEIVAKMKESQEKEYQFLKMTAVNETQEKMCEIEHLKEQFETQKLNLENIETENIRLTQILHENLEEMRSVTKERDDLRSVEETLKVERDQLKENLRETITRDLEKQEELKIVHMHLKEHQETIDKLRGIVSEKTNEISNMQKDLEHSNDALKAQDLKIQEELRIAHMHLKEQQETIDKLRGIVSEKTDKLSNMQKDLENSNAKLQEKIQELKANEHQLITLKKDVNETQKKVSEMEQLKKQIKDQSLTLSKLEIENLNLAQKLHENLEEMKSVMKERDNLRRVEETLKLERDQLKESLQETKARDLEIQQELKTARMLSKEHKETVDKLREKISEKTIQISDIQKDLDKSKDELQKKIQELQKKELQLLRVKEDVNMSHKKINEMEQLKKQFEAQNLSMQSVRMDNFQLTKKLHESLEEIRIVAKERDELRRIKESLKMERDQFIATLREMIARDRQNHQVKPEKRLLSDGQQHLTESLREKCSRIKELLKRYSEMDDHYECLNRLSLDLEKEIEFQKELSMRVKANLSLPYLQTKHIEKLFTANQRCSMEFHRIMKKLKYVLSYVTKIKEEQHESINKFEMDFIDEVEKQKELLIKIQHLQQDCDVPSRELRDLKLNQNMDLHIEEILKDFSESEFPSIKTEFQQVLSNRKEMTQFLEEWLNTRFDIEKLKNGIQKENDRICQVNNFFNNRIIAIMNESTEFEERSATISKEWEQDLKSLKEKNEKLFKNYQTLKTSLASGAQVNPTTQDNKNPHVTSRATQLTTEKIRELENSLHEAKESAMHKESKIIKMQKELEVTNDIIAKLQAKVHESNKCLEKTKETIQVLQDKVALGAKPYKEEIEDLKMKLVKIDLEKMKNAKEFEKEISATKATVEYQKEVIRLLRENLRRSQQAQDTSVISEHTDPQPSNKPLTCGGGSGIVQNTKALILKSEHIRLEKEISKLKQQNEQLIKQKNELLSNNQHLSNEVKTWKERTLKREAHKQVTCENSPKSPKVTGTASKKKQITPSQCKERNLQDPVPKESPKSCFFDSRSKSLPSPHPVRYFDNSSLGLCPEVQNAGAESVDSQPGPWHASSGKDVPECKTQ
smiles,measurement,setting,value
CC(C)Oc1ccc(C(=O)N[C@H](CNC(=O)CN(C)C)Cc2ccc(-c3cn4cccc([C@H](C)O)c4n3)cc2)cc1Cl [GSK-923295A],Ki,[1],3.2 nM
same,Ki,[2],3.2 nM
same,GI50,A673,23 nM
same,GI50,CAL-54,49 nM
same,GI50,Caov-3 cell line,33 nM
same,GI50,Capan-2,119 nM
same,GI50,EKVX [3],28 nM
same,GI50,HEC-1-A,50 nM
same,GI50,HT-1080,24 nM
same,GI50,[4],31 nM
same,GI50,MCF7,29 nM
same,GI50,[5],48 nM
same,GI50,NCI-H1299 [6],52 nM
same,GI50,SAOS-2,41 nM
same,GI50,[7],33 nM
same,GI50,SK-LMS-1,30 nM
same,GI50,SNU-475,26 nM
same,GI50,SW 962,21 nM
same,Activity,A-431,2.95
same,Activity,A498,1.11
same,Activity,BPH-1,2.08
same,Activity,CGTH-W-1,3.66
same,Activity,[8],2.48
same,Activity,EKVX [9],2.69
same,Activity,J82,2.04
same,Activity,[10],2.81
same,Activity,NCI-H661,1.56
same,Activity,RKO,4.17
same,Activity,RPMI-2650,3
same,Activity,SN12C,2.47
same,Activity,SNU-5,1.47
same,Activity,SW1417,1.94
same,Activity,SW1783,1.47
same,Activity,T47D,1.44
same,Activity,THP-1,1.38
same,Time,COLO 205,24.9 days
same,Activity,HT-29,6%
same,Activity,NCI-H1299 [11],15%
